Assay results reported in the M2OR odorant receptor database.

What was measured:
Conditions in all cases: stereoisomer not certain
[1] = biological target: T1, UniProt Q8VGC6
T1 sequence (whole entry): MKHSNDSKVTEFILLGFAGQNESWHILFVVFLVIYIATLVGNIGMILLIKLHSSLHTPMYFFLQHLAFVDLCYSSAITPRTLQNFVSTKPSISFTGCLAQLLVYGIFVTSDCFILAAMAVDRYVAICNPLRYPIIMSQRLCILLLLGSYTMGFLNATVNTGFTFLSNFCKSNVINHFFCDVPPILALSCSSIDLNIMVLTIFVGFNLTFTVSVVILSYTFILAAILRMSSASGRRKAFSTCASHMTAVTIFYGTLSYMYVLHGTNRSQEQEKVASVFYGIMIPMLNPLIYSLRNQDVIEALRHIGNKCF
Summary of the method: (§1)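 Assay methods differ from source to source, frequently being transient luciferase assays in mammalian cell lines. For each receptor–molecule pair, the label responsive (active) applies when the original authors judged the measured signal statistically different from baseline, and non-responsive (inactive) applies otherwise.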

[2] = biological target: T2, UniProt Q8VGD7
T2 sequence (whole entry): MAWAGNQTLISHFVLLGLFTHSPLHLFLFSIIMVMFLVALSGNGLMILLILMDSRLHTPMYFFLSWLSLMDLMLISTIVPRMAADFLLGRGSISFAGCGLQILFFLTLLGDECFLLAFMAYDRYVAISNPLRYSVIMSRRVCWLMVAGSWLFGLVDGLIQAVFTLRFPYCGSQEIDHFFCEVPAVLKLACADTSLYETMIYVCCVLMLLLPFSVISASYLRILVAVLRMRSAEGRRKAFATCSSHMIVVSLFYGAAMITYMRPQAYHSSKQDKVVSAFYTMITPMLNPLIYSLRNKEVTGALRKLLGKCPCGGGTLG
Summary of the method: as §1

[3] = biological target: T3, UniProt Q8VGH1
T3 sequence (whole entry): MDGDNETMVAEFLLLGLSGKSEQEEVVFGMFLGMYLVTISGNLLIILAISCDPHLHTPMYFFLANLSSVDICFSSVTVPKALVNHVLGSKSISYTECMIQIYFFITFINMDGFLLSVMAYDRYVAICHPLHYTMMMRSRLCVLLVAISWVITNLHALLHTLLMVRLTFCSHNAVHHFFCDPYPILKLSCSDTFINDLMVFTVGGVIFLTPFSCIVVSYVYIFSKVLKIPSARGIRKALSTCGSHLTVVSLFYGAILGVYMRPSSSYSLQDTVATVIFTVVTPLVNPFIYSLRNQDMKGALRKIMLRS
Summary of the method: as §1

[4] = biological target: T4, UniProt Q8VGJ1
T4 sequence (whole entry): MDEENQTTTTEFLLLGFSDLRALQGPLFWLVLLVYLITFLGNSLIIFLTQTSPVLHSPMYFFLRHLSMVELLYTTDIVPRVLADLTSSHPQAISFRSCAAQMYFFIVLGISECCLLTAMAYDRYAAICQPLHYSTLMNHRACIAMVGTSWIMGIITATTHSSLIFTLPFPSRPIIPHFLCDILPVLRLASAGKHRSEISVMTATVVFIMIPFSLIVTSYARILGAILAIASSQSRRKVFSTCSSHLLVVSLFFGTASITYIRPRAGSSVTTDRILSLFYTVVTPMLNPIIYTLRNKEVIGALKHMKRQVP
Summary of the method: as §1

[5] = biological target: T5, UniProt Q8VGJ3
T5 sequence (whole entry): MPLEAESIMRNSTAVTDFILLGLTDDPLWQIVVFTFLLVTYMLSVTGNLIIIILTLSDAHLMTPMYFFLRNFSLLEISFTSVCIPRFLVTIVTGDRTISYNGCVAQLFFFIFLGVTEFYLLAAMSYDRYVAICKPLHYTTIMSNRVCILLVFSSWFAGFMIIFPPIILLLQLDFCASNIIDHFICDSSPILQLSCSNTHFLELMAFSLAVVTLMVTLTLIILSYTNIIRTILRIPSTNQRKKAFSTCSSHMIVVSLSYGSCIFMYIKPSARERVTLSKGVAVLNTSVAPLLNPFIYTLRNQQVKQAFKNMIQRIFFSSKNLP
Summary of the method: as §1

[6] = biological target: T6, UniProt Q8VGJ5
T6 sequence (whole entry): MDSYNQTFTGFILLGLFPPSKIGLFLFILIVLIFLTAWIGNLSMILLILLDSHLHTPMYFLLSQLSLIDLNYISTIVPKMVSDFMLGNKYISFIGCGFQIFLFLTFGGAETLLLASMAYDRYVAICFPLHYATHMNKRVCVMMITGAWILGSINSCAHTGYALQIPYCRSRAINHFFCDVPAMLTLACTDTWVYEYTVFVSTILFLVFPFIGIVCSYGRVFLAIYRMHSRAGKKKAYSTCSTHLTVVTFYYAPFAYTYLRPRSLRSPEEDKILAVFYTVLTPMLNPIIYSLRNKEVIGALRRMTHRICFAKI
Summary of the method: as §1

[7] = biological target: T7, UniProt Q8VGL0
T7 sequence (whole entry): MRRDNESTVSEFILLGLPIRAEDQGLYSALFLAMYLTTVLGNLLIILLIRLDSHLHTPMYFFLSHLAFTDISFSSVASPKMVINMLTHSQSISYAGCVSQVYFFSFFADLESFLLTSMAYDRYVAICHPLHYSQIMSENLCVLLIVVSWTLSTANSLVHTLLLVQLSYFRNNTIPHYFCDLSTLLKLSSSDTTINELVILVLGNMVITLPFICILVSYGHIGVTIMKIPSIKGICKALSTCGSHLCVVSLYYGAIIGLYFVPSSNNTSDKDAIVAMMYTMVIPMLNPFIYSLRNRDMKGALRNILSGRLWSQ
Summary of the method: as §1

[8] = biological target: T8, UniProt Q8VGL7
T8 sequence (whole entry): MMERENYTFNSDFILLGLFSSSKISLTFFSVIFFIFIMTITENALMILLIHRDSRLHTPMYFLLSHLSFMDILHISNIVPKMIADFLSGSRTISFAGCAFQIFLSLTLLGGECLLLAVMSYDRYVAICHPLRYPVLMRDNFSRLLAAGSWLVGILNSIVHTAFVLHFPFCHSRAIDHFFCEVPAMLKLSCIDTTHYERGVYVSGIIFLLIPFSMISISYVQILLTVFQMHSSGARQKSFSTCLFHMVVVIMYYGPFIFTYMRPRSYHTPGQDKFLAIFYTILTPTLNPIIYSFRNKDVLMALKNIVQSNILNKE
Summary of the method: as §1

[9] = biological target: T9, UniProt Q8VGM2
T9 sequence (whole entry): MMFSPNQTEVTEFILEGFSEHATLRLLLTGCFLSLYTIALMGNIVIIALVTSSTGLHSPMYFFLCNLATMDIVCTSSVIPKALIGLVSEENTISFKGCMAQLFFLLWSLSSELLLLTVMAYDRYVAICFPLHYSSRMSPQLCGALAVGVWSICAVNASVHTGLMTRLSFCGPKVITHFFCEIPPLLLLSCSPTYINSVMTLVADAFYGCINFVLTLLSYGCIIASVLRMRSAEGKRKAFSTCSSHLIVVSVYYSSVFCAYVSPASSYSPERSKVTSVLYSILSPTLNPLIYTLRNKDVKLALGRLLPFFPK
Summary of the method: as §1

[10] = biological target: T10, UniProt Q8VGP6
T10 sequence (whole entry): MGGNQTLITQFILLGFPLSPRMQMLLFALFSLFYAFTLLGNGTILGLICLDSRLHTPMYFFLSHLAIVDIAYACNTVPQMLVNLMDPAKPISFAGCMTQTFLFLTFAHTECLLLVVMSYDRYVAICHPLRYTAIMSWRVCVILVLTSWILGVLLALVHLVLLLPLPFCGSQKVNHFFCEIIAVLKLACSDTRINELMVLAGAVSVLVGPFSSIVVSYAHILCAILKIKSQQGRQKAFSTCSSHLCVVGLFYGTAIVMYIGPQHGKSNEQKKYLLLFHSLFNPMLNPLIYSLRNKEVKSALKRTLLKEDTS
Summary of the method: as §1

[11] = biological target: T11, UniProt Q8VGQ3
T11 sequence (whole entry): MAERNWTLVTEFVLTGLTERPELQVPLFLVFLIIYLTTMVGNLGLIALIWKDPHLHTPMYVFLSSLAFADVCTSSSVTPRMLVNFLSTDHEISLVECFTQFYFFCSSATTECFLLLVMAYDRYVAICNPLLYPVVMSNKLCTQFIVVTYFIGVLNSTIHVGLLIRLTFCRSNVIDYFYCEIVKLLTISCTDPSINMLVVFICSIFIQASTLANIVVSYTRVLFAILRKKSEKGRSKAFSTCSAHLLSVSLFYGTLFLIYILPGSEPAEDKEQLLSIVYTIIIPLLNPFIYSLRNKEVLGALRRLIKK
Summary of the method: as §1

[12] = biological target: T12, UniProt Q8VGT4
T12 sequence (whole entry): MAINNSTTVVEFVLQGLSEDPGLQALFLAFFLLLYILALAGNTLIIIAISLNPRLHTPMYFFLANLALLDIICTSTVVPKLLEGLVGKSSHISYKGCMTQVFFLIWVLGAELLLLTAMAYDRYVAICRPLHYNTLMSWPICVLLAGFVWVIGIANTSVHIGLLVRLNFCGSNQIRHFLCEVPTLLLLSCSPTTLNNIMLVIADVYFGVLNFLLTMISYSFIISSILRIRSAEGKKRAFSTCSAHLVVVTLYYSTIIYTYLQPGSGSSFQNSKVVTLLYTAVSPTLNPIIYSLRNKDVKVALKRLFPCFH
Summary of the method: as §1

[13] = biological target: T13, UniProt Q8VGU3
T13 sequence (whole entry): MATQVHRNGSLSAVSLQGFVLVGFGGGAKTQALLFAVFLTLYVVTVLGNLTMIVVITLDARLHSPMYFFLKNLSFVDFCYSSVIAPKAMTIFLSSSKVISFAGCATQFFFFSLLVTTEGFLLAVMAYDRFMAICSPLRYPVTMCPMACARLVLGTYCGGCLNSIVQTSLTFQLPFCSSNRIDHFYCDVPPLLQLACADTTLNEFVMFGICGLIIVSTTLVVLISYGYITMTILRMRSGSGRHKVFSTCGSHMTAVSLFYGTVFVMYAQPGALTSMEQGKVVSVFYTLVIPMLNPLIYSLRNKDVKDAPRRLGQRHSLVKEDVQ
Summary of the method: as §1

[14] = biological target: T14, UniProt Q8VGV1
T14 sequence (whole entry): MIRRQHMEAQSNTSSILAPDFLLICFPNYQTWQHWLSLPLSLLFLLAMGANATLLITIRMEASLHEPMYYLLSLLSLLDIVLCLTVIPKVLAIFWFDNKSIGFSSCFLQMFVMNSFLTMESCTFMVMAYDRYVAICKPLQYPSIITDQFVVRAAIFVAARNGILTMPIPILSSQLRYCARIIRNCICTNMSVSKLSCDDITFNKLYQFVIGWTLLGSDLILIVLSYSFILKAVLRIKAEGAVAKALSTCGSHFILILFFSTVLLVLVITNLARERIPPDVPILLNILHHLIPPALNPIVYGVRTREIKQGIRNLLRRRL
Summary of the method: as §1

[15] = biological target: T15, UniProt Q8VGV7
T15 sequence (whole entry): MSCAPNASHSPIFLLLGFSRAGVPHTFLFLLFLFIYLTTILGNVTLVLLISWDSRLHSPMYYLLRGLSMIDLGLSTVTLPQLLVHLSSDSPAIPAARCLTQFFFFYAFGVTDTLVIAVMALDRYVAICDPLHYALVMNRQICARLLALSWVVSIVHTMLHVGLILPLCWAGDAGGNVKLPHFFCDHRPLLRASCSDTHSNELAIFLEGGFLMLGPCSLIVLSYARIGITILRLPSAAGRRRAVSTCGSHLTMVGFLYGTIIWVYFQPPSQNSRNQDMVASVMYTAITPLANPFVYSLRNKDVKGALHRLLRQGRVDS
Summary of the method: as §1

[16] = biological target: T16, UniProt Q8VGW5
T16 sequence (whole entry): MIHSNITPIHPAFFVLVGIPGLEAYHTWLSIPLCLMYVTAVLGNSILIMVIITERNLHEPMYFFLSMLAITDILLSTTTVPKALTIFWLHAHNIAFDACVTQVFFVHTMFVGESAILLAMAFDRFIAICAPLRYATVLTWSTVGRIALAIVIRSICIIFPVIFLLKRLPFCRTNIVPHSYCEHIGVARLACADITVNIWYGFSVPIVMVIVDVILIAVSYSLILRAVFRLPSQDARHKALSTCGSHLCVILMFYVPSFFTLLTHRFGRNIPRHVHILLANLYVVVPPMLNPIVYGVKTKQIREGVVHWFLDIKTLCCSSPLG
Summary of the method: as §1

[17] = biological target: T17, UniProt Q8VGX3
T17 sequence (whole entry): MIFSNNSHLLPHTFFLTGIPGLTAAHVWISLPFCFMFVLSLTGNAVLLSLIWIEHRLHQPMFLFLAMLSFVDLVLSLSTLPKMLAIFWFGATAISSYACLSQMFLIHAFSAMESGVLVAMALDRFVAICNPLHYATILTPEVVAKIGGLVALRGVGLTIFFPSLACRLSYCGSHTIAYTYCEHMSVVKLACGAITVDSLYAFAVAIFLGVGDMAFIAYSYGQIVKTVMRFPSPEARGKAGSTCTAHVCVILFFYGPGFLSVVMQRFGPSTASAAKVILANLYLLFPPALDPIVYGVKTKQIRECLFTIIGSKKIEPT
Summary of the method: as §1

[18] = biological target: T18, UniProt Q8VGX5
T18 sequence (whole entry): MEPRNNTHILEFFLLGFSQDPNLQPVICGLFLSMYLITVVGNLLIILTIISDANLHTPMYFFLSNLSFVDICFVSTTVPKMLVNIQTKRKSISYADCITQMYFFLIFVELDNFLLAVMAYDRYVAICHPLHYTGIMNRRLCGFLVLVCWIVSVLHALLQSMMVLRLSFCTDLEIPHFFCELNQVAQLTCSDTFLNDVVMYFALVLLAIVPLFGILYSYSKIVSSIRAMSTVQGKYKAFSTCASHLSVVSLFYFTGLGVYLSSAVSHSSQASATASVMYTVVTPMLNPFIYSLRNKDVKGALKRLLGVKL
Summary of the method: as §1

CCOc1ccccc1
odorant receptor agonist call [1]: inactive

CCCCCCCCCC(=O)[O-].[H+]
odorant receptor agonist call [1]: active | odorant receptor agonist call [2]: inactive | odorant receptor agonist call [3]: inactive | odorant receptor agonist call [4]: inactive | odorant receptor agonist call [5]: inactive | odorant receptor agonist call [6]: inactive | odorant receptor agonist call [7]: inactive | odorant receptor agonist call [8]: inactive | odorant receptor agonist call [9]: inactive | odorant receptor agonist call [10]: inactive | odorant receptor agonist call [11]: inactive | odorant receptor agonist call [12]: inactive | odorant receptor agonist call [13]: inactive | odorant receptor agonist call [14]: active | odorant receptor agonist call [15]: inactive | odorant receptor agonist call [16]: inactive | odorant receptor agonist call [17]: inactive | odorant receptor agonist call [18]: inactive
